Key:
[1] = biological target: Protease (Human immunodeficiency virus 1) (UniProt Q9YQ12); experiment: Inhibition of recombinant HIV-1 protease at 50 nM
[2] = test system: T1, Protease (Human T-cell leukemia virus type I), Q82134 [L40I]; experiment: Inhibition of HTLV-1 protease L40I mutant at 50 nM by fluorimetric assay
T1 sequence (whole entry): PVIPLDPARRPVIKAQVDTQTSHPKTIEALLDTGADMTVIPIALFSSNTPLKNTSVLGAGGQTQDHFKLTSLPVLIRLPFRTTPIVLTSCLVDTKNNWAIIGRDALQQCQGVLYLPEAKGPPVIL
In short: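 Recombinant L40I-mutant HTLV-I protease, mutation limits autoproteolysis; fluorescent substrate read-out. Test compound at 50 nM, percent inhibition from single determinations.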

[3] = biological target: Protease (Human T-cell leukemia virus type I, UniProt Q82134, L40I); experiment: Inhibition of HTLV-1 protease L40I mutant by fluorimetric assay
In short: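 Recombinant L40I-mutant HTLV-I protease, mutation limits autoproteolysis; fluorescent substrate cleavage. Percent inhibition measured singly at 1, 5, 10, 20, 50 and 100 nM test compound. IC50 read from fitted sigmoid plot, error range from RMSD of the plot.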

Chain of Protease (Human immunodeficiency virus 1) (Q9YQ12 as listed by the source): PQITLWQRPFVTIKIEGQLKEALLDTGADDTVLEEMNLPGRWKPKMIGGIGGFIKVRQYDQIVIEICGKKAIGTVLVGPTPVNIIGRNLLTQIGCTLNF

Compound	inhibition [1] [%]	inhibition [2] [%]	IC50 [3] [nM]	INH [1] [nM]
CC(C)(C)CNC(=O)[C@H]1N(C(=O)[C@@H](O)[C@H](Cc2ccccc2)NC(=O)[C@@H](NC(=O)C2CCCCN2)C(C)(C)C)CSC1(C)C (single isomer, unassigned; enantiomer b)	54	11		
CC(C)(C)CNC(=O)[C@H]1N(C(=O)[C@@H](O)[C@H](Cc2ccccc2)NC(=O)[C@@H](NC(=O)[C@H](O)c2ccccc2)C(C)(C)C)CSC1(C)C	82	10		
CCCC(=O)NC(C(=O)N[C@H](C(=O)N[C@@H](Cc1ccccc1)[C@H](O)C(=O)N1CSC(C)(C)[C@H]1C(=O)NCC(C)(C)C)C(C)(C)C)c1cc(F)c(F)c(F)c1 (single isomer, unassigned; enantiomer b)	80	20		
CCCC(=O)NC(C(=O)N[C@H](C(=O)N[C@@H](Cc1ccccc1)[C@H](O)C(=O)N1CSC(C)(C)[C@H]1C(=O)NCC(C)(C)C)C(C)(C)C)c1cc(F)c(F)c(F)c1 (stereo in doubt; 19a) [listing 1 of 2 here]			13.2	
CC(C)(C)CNC(=O)[C@H]1N(C(=O)[C@@H](O)[C@H](Cc2ccccc2)NC(=O)[C@@H](NC(=O)C2CCCCN2)C(C)(C)C)CSC1(C)C (stereo in doubt; 14a)	93	24		
CC(C)(C)CNC(=O)[C@H]1N(C(=O)[C@@H](O)[C@H](Cc2ccccc2)NC(=O)[C@@H](NC(=O)[C@@H](N)C(C)(C)C)C(C)(C)C)CSC1(C)C	95	19		
CC(C)(C)CNC(=O)[C@H]1N(C(=O)[C@@H](O)[C@H](Cc2ccccc2)NC(=O)[C@@H](NC(=O)[C@@H](N)C2CCCCC2)C(C)(C)C)CSC1(C)C	99	65	35.8	
CCCC(=O)NC(C(=O)N[C@H](C(=O)N[C@@H](Cc1ccccc1)[C@H](O)C(=O)N1CSC(C)(C)[C@H]1C(=O)NCC(C)(C)C)C(C)(C)C)c1cc(F)c(F)c(F)c1 (stereo in doubt; 19b)	68	18		
CC(C)(C)CNC(=O)[C@H]1N(C(=O)[C@@H](O)[C@H](Cc2ccccc2)NC(=O)[C@@H](NC(=O)[C@@H](O)c2ccccc2)C(C)(C)C)CSC1(C)C	92	43		
CC(C)[C@H](N)C(=O)N[C@H](C(=O)N[C@@H](Cc1ccccc1)[C@H](O)C(=O)N1CSC(C)(C)[C@H]1C(=O)NCC(C)(C)C)C(C)(C)C	96	26		
CCCC(=O)NC(C(=O)N[C@H](C(=O)N[C@@H](Cc1ccccc1)[C@H](O)C(=O)N1CSC(C)(C)[C@H]1C(=O)NCC(C)(C)C)C(C)(C)C)c1cc(F)c(F)c(F)c1 (stereo in doubt; 19a) [listing 2 of 2 here]	> 99	84		
CC(C)(C)CNC(=O)[C@H]1N(C(=O)[C@@H](O)[C@H](Cc2ccccc2)NC(=O)[C@@H](NC(=O)C(=O)c2ccccc2)C(C)(C)C)CSC1(C)C	76	33		
CCCC(=O)NC(C(=O)N[C@H](C(=O)N[C@@H](Cc1ccccc1)[C@H](O)C(=O)N1CSC(C)(C)[C@H]1C(=O)NCC(C)(C)C)C(C)(C)C)c1cc(F)c(F)c(F)c1 (stereo in doubt; 20a) [listing 1 of 2 here]			11	
CC(C)(C)CNC(=O)[C@H]1N(C(=O)[C@@H](O)[C@H](Cc2ccccc2)NC(=O)[C@@H](NC(=O)[C@@H](N)c2ccccc2)C(C)(C)C)CSC1(C)C	> 99	69	37	
CC(C)(C)CNC(=O)[C@H]1N(C(=O)[C@@H](O)[C@H](Cc2ccccc2)NC(=O)[C@@H](NC(=O)C(C(=O)OCc2ccccc2)c2ccccc2)C(C)(C)C)CSC1(C)C (mixture of isomers)	34	26		
CCCC(=O)N[C@H](C(=O)N[C@H](C(=O)N[C@@H](Cc1ccccc1)[C@H](O)C(=O)N1CSC(C)(C)[C@H]1C(=O)NCC(C)(C)C)C(C)(C)C)[C@@H](C)CC	95	86	6.1	
CCCC(=O)NC(C(=O)N[C@H](C(=O)N[C@@H](Cc1ccccc1)[C@H](O)C(=O)N1CSC(C)(C)[C@H]1C(=O)NCC(C)(C)C)C(C)(C)C)c1cc(F)c(F)c(F)c1 (stereo in doubt; 20a) [listing 2 of 2 here]	> 99	81		
CCCC(=O)N[C@H](C(=O)N[C@H](C(=O)N[C@@H](Cc1ccccc1)[C@H](O)C(=O)N1CSC(C)(C)[C@H]1C(=O)NCC(C)(C)C)C(C)(C)C)c1ccccc1		93	6.4	99
CC(C)(C)CNC(=O)[C@H]1N(C(=O)[C@@H](O)[C@H](Cc2ccccc2)NC(=O)[C@@H](NC(=O)Cc2ccccc2)C(C)(C)C)CSC1(C)C	22	8		
CC(C)(C)CNC(=O)[C@H]1N(C(=O)[C@@H](O)[C@H](Cc2ccccc2)NC(=O)[C@@H](NC(=O)[C@@H](N)Cc2ccccc2)C(C)(C)C)CSC1(C)C	> 99	28		
CC(C)(C)CNC(=O)[C@H]1N(C(=O)[C@@H](O)[C@H](Cc2ccccc2)NC(=O)[C@@H](NC(=O)C(C)(C)c2ccccc2)C(C)(C)C)CSC1(C)C	80	4		
CC[C@H](C)[C@H](N)C(=O)N[C@H](C(=O)N[C@@H](Cc1ccccc1)[C@H](O)C(=O)N1CSC(C)(C)[C@H]1C(=O)NCC(C)(C)C)C(C)(C)C	97	31		

Reference: ChEMBL document CHEMBL1681720, “Maintaining potent HTLV-I protease inhibition without the P3-cap moiety in small tetrapeptidic inhibitors” (Bioorg Med Chem Lett, 2011)
